As usually defined, the CLint scaled is the capacity of the preparation to metabolise the compound, expressed as a volume cleared per time. In general, Ki refers to the equilibrium dissociation constant of an inhibitor or competing ligand from its target. Read a low Ki as higher affinity. In general, IC50 refers to the concentration at which inhibition is half-maximal. The term half-life denotes the time needed for the level to fall by half in the phase considered. Read a high half-life as slow loss. Broadly, the AUC is the area under the concentration-time curve, a measure of exposure. The low end stands for less exposure, the high end for more exposure. What is called Kp is tissue or fluid exposure divided by exposure in the circulation. The term Cmax denotes the maximum level reached in the sampled fluid or tissue. As a reminder, the bioavailability is the share of a dose that reaches the circulation, judged against a reference dose that is usually intravenous. A lower bioavailability goes with little systemic uptake.

Each structure is given as a SMILES string. Where only a bound is given, the exact number is not on record here.

Data set [1] is described as follows: Intrinsic clearance in human liver microsomes. In kind it is ADME, Microsome. The essentials: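 Intrinsic human clearance was determined in human liver microsomes. Standard error is estimated below 10%, based on a reference compound run as a standard.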
In general terms: Liver microsomes are a subcellular fraction often used to study metabolism.

The target in data set [2] is T1, Melanin-concentrating hormone receptor 1 (Rattus norvegicus, UniProt P97639). Nature of the data set: Binding affinity to chimeric rat/human MCH1R stably expressed in HEK293 cells. In kind it is cell-based. The essentials:
(§1)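 Each value is the average of at least two replicate determinations.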

Data set [3] concerns the target T2, Voltage-gated inwardly rectifying potassium channel KCNH2 (Homo sapiens, UniProt Q12809). As to the kind of experiment: Affinity for human ERG channel by patch clamp assay. The format is functional. A general note: The patch-clamp technique gives a direct electrical read-out from membranes.
Data set [4] has as its target T3, Muscarinic acetylcholine receptor M1 (Homo sapiens, UniProt P11229).
T3 sequence (P11229 whole entry): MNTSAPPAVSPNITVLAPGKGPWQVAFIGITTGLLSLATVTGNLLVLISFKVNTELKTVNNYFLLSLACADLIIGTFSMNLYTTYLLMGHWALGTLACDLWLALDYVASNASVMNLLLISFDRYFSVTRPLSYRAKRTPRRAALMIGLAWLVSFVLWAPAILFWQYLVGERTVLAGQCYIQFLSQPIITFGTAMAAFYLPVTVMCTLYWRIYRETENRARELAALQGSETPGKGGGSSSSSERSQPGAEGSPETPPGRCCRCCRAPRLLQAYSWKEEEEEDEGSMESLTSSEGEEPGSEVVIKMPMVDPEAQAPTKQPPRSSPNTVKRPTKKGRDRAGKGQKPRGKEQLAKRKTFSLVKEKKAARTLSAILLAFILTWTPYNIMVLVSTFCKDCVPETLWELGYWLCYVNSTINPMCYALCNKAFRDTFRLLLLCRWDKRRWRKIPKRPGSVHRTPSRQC
As to the kind of experiment: Binding affinity to muscarinic M1R.

Data set [5] in a line: Half life in Sprague-Dawley rat at 10 mg/kg, po and 2.5 mg/kg, iv. The format is ADME, organism-based. Particulars: in vivo. The essentials:
(§2)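 Rats dosed 10 mg kg-1 orally and 2.5 mg kg-1 iv. AUC and Cmax come from the oral dose. Brain levels were measured 1 h and 4 h after oral dosing and expressed as brain/plasma ratios at those times. Vd, clearance and t1/2 were derived from the same dosing.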

Data set [6] in a line: Brain concentration in Sprague-Dawley rat at 10 mg/kg, po after 1 hour. In kind it is ADME, organism-based. Further details: dose 10 mg/kg, route oral. Particulars: read-out: Drug uptake. The essentials: as §2
Data set [7] is described as follows: Volume of distribution in Sprague-Dawley rat at 10 mg/kg, po and 2.5 mg/kg, iv. In kind it is ADME, organism-based. The following applies: in vivo, read-out: Vdss. The essentials: as §2
A short description of data set [8]: Plasma concentration in Sprague-Dawley rats at 1 mg/kg after 1 day. The format is ADME, organism-based. Further details: dose 1 mg/kg. Particulars: rat.
The nature of data set [9]: AUC in Sprague-Dawley rat at 10 mg/kg, po. The following applies: plasma. In kind it is ADME, organism-based. On the set-up: dose 10 mg/kg, route oral. The essentials: as §2
Data set [10] in a line: Brain to plasma ratio in Sprague-Dawley rat at 10 mg/kg, po and 2.5 mg/kg, iv after 1 hour. In kind it is ADME, organism-based. The essentials: as §2
Data set [11] in a line: Cmax in Sprague-Dawley rat plasma at 10 mg/kg, po. In kind it is ADME, organism-based. Further details: dose 10 mg/kg, route oral. The essentials:
as §2

Data set [12] in a line: Brain to plasma ratio in Sprague-Dawley rat at 10 mg/kg, po and 2.5 mg/kg, iv after 4 hours. The format is ADME, organism-based. The essentials:
as §2

The target of a further data set is CYP2D6 (Homo sapiens, UniProt P10635). As to the kind of experiment: Inhibition of cytochrome P450 2D6 at 5 uM. In kind it is ADME. Particulars: read-out: Activity.
Data set [13] can be described thus: Clearance in Sprague-Dawley rat at 10 mg/kg, po and 2.5 mg/kg, iv. The format is ADME, organism-based. The following applies: in vivo.
The target of data set [14] is Muscarinic acetylcholine receptor M3 (Homo sapiens, UniProt P20309). As to the kind of experiment: Binding affinity to muscarinic M3R.
The nature of data set [15]: Brain concentration in Sprague-Dawley rat at 10 mg/kg, po after 4 hours. In kind it is ADME, organism-based. On the set-up: dose 10 mg/kg, route oral. The following applies: read-out: Drug uptake. The essentials:
as §2

Data set [16] concerns the target T1, Melanin-concentrating hormone receptor 1. As to the kind of experiment: Activity at chimeric rat/human MCH1R by accumulation of GTPgammaS. The essentials: as §1
The next data set has as its target CYP3A4 (Homo sapiens, UniProt P08684). Nature of the data set: Inhibition of cytochrome P450 3A4 at 5 uM. The format is ADME. The following applies: read-out: Activity.
Data set [17] in a line: Plasma concentration in Sprague-Dawley rats at 1 mg/kg after 14 days. The following applies: rat. In kind it is ADME, organism-based. Further details: dose 1 mg/kg.
Data set [18] is described as follows: Bioavailability in Sprague-Dawley rat at 10 mg/kg, po and 2.5 mg/kg, iv. The format is ADME, organism-based. Particulars: in vivo.
Data set [19] can be described thus: Selectivity for MCH1R over muscarinic M3R.
The target of data set [20] is T2, Voltage-gated inwardly rectifying potassium channel KCNH2. As to the kind of experiment: Displacement of [3H]dofetilide from human ERG channel. On the technique in general: Displacement assays read how much labelled ligand stays bound in the presence of the test substance.
Data set [21] addresses Melanin-concentrating hormone receptor 1 (Rattus norvegicus) (UniProt P97639). As to the kind of experiment: Inhibition of chimeric rat/human MCH1R at 10 uM. The essentials: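 Single-concentration test at 10 µM, reported as percent inhibition of MCH1R; values averaged from at least two replicates.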

T1 sequence (P97639 whole entry, looked up): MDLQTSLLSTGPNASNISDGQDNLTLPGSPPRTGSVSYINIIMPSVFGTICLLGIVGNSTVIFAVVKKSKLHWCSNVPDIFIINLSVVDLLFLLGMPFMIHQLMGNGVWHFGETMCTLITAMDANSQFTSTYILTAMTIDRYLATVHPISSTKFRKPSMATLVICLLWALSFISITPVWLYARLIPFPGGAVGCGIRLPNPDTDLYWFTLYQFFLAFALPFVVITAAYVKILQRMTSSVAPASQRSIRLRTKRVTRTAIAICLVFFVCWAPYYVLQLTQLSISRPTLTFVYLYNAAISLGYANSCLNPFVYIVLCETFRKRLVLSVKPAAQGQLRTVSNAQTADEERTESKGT
T2 sequence (Q12809 whole entry): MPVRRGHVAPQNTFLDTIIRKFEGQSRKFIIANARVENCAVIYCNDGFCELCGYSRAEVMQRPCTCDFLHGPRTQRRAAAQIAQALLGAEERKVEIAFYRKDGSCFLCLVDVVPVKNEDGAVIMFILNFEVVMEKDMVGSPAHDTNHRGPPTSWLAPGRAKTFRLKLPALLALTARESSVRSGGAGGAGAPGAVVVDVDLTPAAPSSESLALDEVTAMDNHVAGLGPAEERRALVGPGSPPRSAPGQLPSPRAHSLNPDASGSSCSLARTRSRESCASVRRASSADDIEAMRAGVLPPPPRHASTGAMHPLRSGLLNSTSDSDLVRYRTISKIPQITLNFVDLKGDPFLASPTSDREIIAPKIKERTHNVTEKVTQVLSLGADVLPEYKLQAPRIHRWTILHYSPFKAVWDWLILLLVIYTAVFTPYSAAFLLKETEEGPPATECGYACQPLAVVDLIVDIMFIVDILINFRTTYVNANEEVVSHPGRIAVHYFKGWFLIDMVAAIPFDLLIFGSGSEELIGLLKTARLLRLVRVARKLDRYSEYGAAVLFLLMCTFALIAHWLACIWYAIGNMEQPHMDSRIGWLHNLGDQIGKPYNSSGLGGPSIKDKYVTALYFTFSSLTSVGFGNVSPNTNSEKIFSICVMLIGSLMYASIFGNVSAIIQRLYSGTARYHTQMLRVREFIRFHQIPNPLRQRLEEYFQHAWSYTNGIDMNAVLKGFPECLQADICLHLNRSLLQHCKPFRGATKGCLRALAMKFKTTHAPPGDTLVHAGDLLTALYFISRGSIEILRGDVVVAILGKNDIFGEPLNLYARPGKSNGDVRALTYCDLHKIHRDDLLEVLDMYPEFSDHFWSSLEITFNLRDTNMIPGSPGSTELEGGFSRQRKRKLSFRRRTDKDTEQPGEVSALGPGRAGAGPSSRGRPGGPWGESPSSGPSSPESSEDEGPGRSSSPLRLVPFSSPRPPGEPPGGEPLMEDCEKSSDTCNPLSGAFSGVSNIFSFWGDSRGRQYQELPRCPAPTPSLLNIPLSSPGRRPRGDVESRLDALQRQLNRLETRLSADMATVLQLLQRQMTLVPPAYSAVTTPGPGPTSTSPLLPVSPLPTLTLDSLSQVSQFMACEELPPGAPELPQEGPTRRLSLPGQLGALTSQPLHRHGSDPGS
Sequence of CYP3A4 (P08684 whole entry): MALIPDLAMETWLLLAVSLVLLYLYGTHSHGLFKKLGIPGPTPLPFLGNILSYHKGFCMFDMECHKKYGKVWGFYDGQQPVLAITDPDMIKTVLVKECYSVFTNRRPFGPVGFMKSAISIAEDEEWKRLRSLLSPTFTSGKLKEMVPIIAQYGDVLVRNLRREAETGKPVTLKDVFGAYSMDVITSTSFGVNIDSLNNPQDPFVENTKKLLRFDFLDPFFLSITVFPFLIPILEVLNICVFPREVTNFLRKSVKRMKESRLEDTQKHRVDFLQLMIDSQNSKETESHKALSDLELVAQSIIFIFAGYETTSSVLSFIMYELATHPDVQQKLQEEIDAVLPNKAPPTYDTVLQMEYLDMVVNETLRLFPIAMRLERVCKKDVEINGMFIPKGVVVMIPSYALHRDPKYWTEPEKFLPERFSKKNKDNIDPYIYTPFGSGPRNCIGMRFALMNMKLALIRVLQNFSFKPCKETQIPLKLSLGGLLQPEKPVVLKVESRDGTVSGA
Sequence of Muscarinic acetylcholine receptor M3 (P20309 whole entry): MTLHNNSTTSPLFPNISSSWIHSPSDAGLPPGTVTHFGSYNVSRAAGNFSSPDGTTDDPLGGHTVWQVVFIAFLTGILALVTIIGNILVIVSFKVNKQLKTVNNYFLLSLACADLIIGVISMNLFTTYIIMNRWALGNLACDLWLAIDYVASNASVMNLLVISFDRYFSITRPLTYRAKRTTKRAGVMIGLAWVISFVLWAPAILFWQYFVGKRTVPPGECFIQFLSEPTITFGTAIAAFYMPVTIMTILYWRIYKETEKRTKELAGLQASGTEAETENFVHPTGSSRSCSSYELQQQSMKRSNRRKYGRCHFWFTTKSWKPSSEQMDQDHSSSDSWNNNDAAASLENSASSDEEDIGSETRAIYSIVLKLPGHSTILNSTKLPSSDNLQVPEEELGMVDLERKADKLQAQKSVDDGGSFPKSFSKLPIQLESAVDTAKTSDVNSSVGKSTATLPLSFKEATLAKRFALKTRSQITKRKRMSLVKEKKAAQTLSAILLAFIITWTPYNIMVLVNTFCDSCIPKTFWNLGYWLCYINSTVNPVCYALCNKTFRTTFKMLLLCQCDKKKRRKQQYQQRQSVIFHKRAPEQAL
Sequence of Melanin-concentrating hormone receptor 1 (Rattus norvegicus) (P97639 whole entry): as the sequence (P97639 whole entry, looked up) above
Sequence of CYP2D6 (P10635 whole entry): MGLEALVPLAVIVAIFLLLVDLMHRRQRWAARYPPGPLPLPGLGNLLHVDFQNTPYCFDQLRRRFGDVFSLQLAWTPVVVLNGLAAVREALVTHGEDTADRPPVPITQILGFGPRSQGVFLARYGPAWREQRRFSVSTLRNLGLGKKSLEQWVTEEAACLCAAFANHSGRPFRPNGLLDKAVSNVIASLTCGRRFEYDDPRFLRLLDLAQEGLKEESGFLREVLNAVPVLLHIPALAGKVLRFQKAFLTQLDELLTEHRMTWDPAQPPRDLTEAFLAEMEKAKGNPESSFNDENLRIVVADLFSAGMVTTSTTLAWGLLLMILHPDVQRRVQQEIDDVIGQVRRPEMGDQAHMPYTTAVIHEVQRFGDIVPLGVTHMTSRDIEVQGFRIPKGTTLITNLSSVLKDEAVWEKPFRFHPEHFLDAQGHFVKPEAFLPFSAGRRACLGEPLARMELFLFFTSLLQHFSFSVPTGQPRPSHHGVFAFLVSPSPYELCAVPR

As for `O=c1c2ccc(-c3ccc(Cl)cc3)cc2cnn1-c1ccc(N2CC[C@H](N3CCCC3)C2)nc1`, the intrinsic clearance (CLint scaled) in data set [1] turned out to be 16 mL/min/kg. Further, the Ki in data set [2] came to 1.6 nM.

On to `CN[C@H]1CCN(c2ccc(-n3ncc4cc(-c5ccc(C(F)(F)F)cc5)sc4c3=O)cn2)C1`, for which the affinity in data set [2] corresponds to a Ki of 3.1 nM.

In [1], `CN[C@@H]1CCN(c2ccc(-n3ncc4cc(-c5ccc(Cl)cc5)ccc4c3=O)cn2)C1` gave a CLint scaled of 12 mL/min/kg. For the same molecule, the affinity in [2] corresponds to a Ki of 1.5 nM.

In data set [1], `CN[C@@H]1CCN(c2ccc(-n3ncc4cc(-c5ccc(OC)cc5)sc4c3=O)cn2)C1` had a CLint scaled of 720 mL/min/kg. The same molecule yielded a Ki in data set [2] of 1.3 nM.

For the molecule `CN[C@H]1CCN(c2ccc(-n3ncc4cc(-c5ccc(C(F)(F)F)cc5)ccc4c3=O)cn2)C1`, in data set [1], the CLint scaled was found to be 26 mL/min/kg. The same molecule gave a Ki in data set [2] of 8.4 nM.

As for `CCc1ccc(-c2cc3cnn(-c4ccc(N5CC[C@@H](NC)C5)nc4)c(=O)c3s2)cc1`, in [1], the intrinsic metabolic clearance (CLint scaled) turned out to be 155 mL/min/kg. The same molecule gave a Ki in data set [2] of 2.6 nM.

Molecule `CCN[C@H]1CCN(c2ccc(-n3ncc4cc(-c5ccc(Cl)cc5)ccc4c3=O)cn2)C1` registered a CLint scaled in data set [1] of 9.2 mL/min/kg. The Ki in data set [2] came out at 1.9 nM.

For the molecule `CN(C)[C@H]1CCN(c2ccc(-n3ncc4cc(-c5ccc(C(F)(F)F)cc5)sc4c3=O)cn2)C1`, the CLint scaled in [1] turned out to be 18 mL/min/kg. Further, the Ki in data set [2] is 4.4 nM.

Take `CN[C@@H]1CCN(c2ccc(-n3ncc4cc(-c5ccc(C(F)(F)F)cc5)sc4c3=O)cn2)C1`: the IC50 in data set [3] came out at 1800 nM; in data set [16], 7.7 nM. The inhibition constant (Ki) in data set [4] was 260 nM; in data set [14], 160 nM; in [2], 3.3 nM. The molecule also showed an intrinsic metabolic clearance (CLint scaled) in data set [1] of 8.5 mL/min/kg. Further, the half-life in [5] was 11 h. The concentration at 1 h in [6] was 190 ng/g. The Vd in [7] is 4.1 L/kg. In data set [8], the concentration at 24 h worked out at 280 nM. The same molecule came in with an AUC in [9] of 8400 ng·h/mL. Also, the Kp at 1 h in [10] came to 1.4. This molecule returned a Cmax in [11] of 500 ng/mL. In addition, the partition ratio (Kp) at 4 h in [12] was determined as 3.1. Also, the inhibition at 5 µM at CYP2D6 and at CYP3A4 was under 10% in each case. In addition, in [13], the clearance is 4.3 mL/min/kg. Besides, the concentration at 4 h in data set [15] was determined as 1200 ng/g. In addition, the concentration at 336 h in [17] was 790 nM. The molecule also showed a bioavailability in [18] of 24%. Further, the Selectivity ratio in data set [19] was found to be 50.

Take `CN[C@H]1CCN(c2ccc(-n3ncc4cc(-c5ccc(Cl)cc5)ccc4c3=O)cn2)C1`: in [1], the CLint scaled was 8.9 mL/min/kg. The same molecule showed a half-life in [5] of 9.4 h. The concentration at 1 h in data set [6] is 94 ng/g. Further, the Vd in [7] was found to be 14 L/kg. The molecule also returned an AUC in data set [9] of 2200 ng·h/mL. Also, in [10], the Kp at 1 h stood at 7.8. In data set [11], this molecule showed a Cmax of 140 ng/mL. Moreover, the partition ratio (Kp) at 4 h in [12] was 23. The same molecule yielded a clearance in [13] of 17 mL/min/kg. In data set [2], this molecule had a Ki of 1.2 nM. In addition, in data set [15], the concentration at 4 h came out at 1700 ng/g. In data set [16], this molecule registered an IC50 of 8.5 nM. In addition, in data set [18], the bioavailability stood at 22%.

In data set [1], `CN(C)[C@@H]1CCN(c2ccc(-n3ncc4cc(-c5ccc(Cl)cc5)ccc4c3=O)cn2)C1` had a CLint scaled of 21 mL/min/kg. Besides, the affinity in [2], expressed as Ki, was 1.1 nM.

Regarding `CN[C@@H]1CCN(c2ccc(-n3ncc4cc(-c5ccc(Cl)cc5)sc4c3=O)cn2)C1`, the CLint scaled in data set [1] amounted to 8.4 mL/min/kg. Further, the Ki in data set [2] amounted to 1.9 nM.

As for `CN(C)[C@H]1CCN(c2ccc(-n3ncc4cc(-c5ccc(Cl)cc5)ccc4c3=O)cn2)C1`, in [1], the CLint scaled came out at 12 mL/min/kg. Besides, in [2], the Ki came to 1.1 nM.

With `CN(C)[C@H]1CCN(c2ccc(-n3ncc4cc(-c5ccc(C(F)(F)F)cc5)oc4c3=O)cn2)C1`, the intrinsic metabolic clearance (CLint scaled) in [1] was 28 mL/min/kg. In data set [2], affinity was put at a Ki of 21 nM.

The molecule `CN[C@@H]1CCN(c2ccc(-n3ncc4cc(-c5ccc(C(F)(F)F)cc5)ccc4c3=O)cn2)C1` showed a CLint scaled in [1] of 6 mL/min/kg. The molecule further showed an inhibition constant (Ki) in data set [2] of 10 nM.

Consider `CNC1CCN(c2ccc(NC(=O)c3ccc(-c4ccccc4)cc3)cn2)C1` (stereo not given), for which, in [20], the Ki was determined as 200 nM.

As for `CN(C)[C@H]1CCN(c2ccc(-n3ncc4cc(-c5ccc(C(F)(F)F)cc5)n(C)c4c3=O)cn2)C1`, the CLint scaled in data set [1] is 48 mL/min/kg. In data set [2], this molecule showed a Ki of 14 nM.

For `CN[C@H]1CCN(c2ccc(-n3ncc4cc(-c5ccc(OC)cc5C)ccc4c3=O)cn2)C1`, in data set [1], the CLint scaled was found to be 8.8 mL/min/kg. Also, the affinity in [2], expressed as Ki, was 11 nM.

`CN[C@H]1CCN(c2ccc(-n3ncc4cc(-c5ccc(F)cc5)sc4c3=O)cn2)C1` showed a CLint scaled in data set [1] of 12 mL/min/kg. Further, affinity in data set [2] was put at a Ki of 2 nM.

Molecule `CN[C@@H]1CCN(c2ccc(-n3ncc4cc(-c5ccc(F)cc5)sc4c3=O)cn2)C1` displayed a CLint scaled in data set [1] of 8.2 mL/min/kg. The molecule also gave a Ki in [2] of 2.5 nM.

As to `CN(C)[C@H]1CCN(c2ccc(-n3ncc4cc(-c5ccc(C(F)(F)F)cc5)[se]c4c3=O)cn2)C1`, the CLint scaled in data set [1] was 27 mL/min/kg. For the same molecule, the inhibition in data set [21] was 28%.
